Compounds with a hit are over-represented: about 5.9% of the library has one in this group of screens.
T cruzi growth-1 = T. cruzi intracellular proliferation inhibitors, primary screen, cell-based, beta-gal Tulahuen parasites, NIH3T3 host, luminescence; 77,000 compounds, 5.9% hits; inhibition, % at 8.34 µM; T. cruzi beta-gal in NIH3T3, GalScreen luminescence, 90 h;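 active = mean inhibition above about 93%, with at least 55% of replicates each passing it, limit read from the data, passing the limit was not always enough; inconclusive = only one of those two conditions holds; inactive = neither condition holds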
GASC1 inh = inhibitors of GASC-1 (KDM4C) histone demethylase, primary screen, biochemical, single concentration HTS. 96,000 compounds, 0.15% hits. Lysine-specific demethylase 4C (Homo sapiens), Q9H3R0. GST-KDM4C 2-372, H3K9me3 peptide, LANCE TR-FRET. inhibition, % at 12.5 µM;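 active = mean replicate inhibition above about 25%, with at least 55% of replicates also reaching it, limit read from the data, passing the limit was not always enough; inconclusive = only one of those two conditions met; inactive = neither condition met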
Target sequence (Q9H3R0 2-372 limits assumed): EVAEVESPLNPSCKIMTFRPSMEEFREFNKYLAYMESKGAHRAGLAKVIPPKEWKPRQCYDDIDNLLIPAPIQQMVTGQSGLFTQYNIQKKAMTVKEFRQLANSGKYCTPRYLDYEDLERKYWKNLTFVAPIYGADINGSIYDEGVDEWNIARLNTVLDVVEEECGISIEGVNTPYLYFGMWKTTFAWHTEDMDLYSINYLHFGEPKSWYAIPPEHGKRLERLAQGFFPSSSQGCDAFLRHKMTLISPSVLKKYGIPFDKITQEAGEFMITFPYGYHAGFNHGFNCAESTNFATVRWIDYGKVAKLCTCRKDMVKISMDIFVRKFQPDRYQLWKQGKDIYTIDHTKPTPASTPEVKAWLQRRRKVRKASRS
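Material: GST-tagged GASC-1 (JMJD2C) catalytic fragment, aa 2-372 / Quantity: enzyme final amount 10 nM / Medium: HEPES buffer, pH 7.5, plus ascorbate / Doses: one test concentration per compound / Incubation: 30 min reaction, 60 min detection, RT / Measured by: LANCE TR-FRET / Read-out: inhibition from TR-FRET ratio decrease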
IDH1 R132H inh = inhibitors of IDH1 R132H reductase, primary screen, biochemical, plate reader, single point; inhibition, % at 10 µM; 70,000 compounds, 0.18% hits; diaphorase/resazurin fluorescence, 60 min; in the data active = inhibition above about 34%; inconclusive = no clear call, values can overlap the other calls; inactive = below about 11%
Pf Dd2 growth = P. falciparum Dd2 growth inhibitors, primary screen, SYBR Green fluorescence, single dose replicates; activity change, % at 10 µM; 94,000 compounds, 2.3% hits; 72 h; active compounds read low; in the data active = activity change below about -80%; inconclusive = no clear call, values can overlap the other calls
T cruzi growth-2 = T. cruzi intracellular proliferation inhibitors, confirmation, cell-based, NIH3T3 host, beta-gal parasite, luminescence, cherry-pick. AID 651739, 2012. 5,600 compounds, 72% hits. shares compounds with T cruzi growth-1. T. cruzi beta-gal in NIH3T3, GalScreen luminescence, 90 h. inhibition, % at 8.35 µM;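 active = mean replicate inhibition above about 95% and at least 55% of replicates individually reaching it, limit read from the data; inconclusive = only one of the two criteria is met; inactive = neither criterion is met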
T cruzi growth-3 = inhibitors of intracellular T. cruzi replication, confirmation, NIH3T3 host cells, beta-gal parasites, cherry-pick, set 2. shares compounds with T cruzi growth-1. T. cruzi beta-gal in NIH3T3, GalScreen luminescence, 90 h. inhibition, % at 2.09 µM. 5,600 compounds, 21% hits;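 active = mean inhibition above about 95%, with at least 55% of replicates also reaching it, limit read from the data; inconclusive = meets just one of the two conditions; inactive = meets neither condition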
NIH3T3 tox = cytotoxicity in mouse NIH/3T3 fibroblasts, confirmation, cytotoxicity control for T. cruzi proliferation inhibitor project, cell-based, cherry-pick, single point; shares compounds with T cruzi growth-1; NIH/3T3 viability, CellTiter-Glo ATP luminescence, 90 h; cytotoxicity (signal decrease), % at 8.35 µM; 5,600 compounds, 14% hits;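 active = mean signal decrease across replicates above about 35% based on untreated-well scatter, with enough replicates individually passing, limit read from the data; inconclusive = no rule stated though some were filed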
3T3 cytotox 2 = NIH/3T3 fibroblast cytotoxicity, confirmation, cytotoxicity control, cell-based, cherry-pick, single point, set 2; shares compounds with T cruzi growth-1; NIH/3T3 viability, CellTiter-Glo ATP luminescence, 90 h; inhibition, % at 24.9 µM; 5,600 compounds, 56% hits; AID 651744, 2012;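 active = mean loss of cell viability signal at or above a set limit, and enough replicates individually reaching it; inconclusive = meets only the mean limit or only the replicate share; inactive = meets neither condition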
Numbers stand for hits; – = inactive; ? = inconclusive; · = no result shown.

SMILES	T cruzi growth-1	GASC1 inh	IDH1 R132H inh	Pf Dd2 growth	T cruzi growth-2	T cruzi growth-3	NIH3T3 tox	3T3 cytotox 2
C[C@H](CO)N1C[C@H](C)[C@H](CN(C)C(=O)C2CCCCC2)Oc2cc(C3=CCCCC3)ccc2S1(=O)=O	116	–	·	–	102	–	–	107
COCc1cn(CC[C@@H]2CC[C@@H](NC(=O)c3ccncc3)[C@@H](CO)O2)nn1	126.7	–	–	–	–	–	–	–
Cn1c(SCc2ccccc2C#N)nnc1-c1ccc(NC(=O)c2ccc(F)cc2)cc1	·	·	–	·	·	·	·	·
C[C@H]1CN([C@@H](C)CO)C(=O)c2cc(NS(=O)(=O)c3ccc(Cl)cc3)ccc2O[C@@H]1CN(C)Cc1ccc(Oc2ccccc2)cc1	?	–	–	–	108.4	–	–	105.0
CN1CCN(Cc2c(O)ccc3c(=O)c(-c4ccc(Cl)cc4Cl)c(C(F)(F)F)oc23)CC1	·	·	–	·	·	·	·	·
COc1ccccc1NC(=O)CSC1CC(=O)N(c2ccc(I)cc2)C1=O (stereo not given)	·	·	–	·	·	·	·	·
COc1ccccc1NC(=O)Cc1c(OC)ccc2cc(Br)ccc12	·	·	–	·	·	·	·	·
C[C@H]1CCCCO[C@@H](CN(C)C(=O)Nc2ccc(C(F)(F)F)cc2)[C@@H](C)CN([C@@H](C)CO)C(=O)c2cc(NC(=O)Nc3ccc(F)cc3)ccc2O1	114	–	–	–	108	106	–	–
CO[C@H]1CN(C)C(=O)c2cc(NC(=O)c3ccc(-c4ccccc4)cc3)ccc2OC[C@@H](C)NC[C@H]1C	·	–	–	–	·	·	·	·
C[C@@H]1CCCCO[C@H](CN(C)S(=O)(=O)c2ccccc2)[C@@H](C)CN([C@@H](C)CO)C(=O)c2cc(NC(=O)Nc3ccc(F)cc3)ccc2O1	106	–	·	–	108	–	–	36
C[C@@H]1CCCCO[C@@H](CN(C)C(=O)Nc2ccc3c(c2)OCO3)[C@H](C)CN([C@H](C)CO)C(=O)c2cc(NC(=O)Nc3ccc(C(F)(F)F)cc3)ccc2O1	–	–	–	–	·	·	·	·
C[C@H]1CN([C@@H](C)CO)S(=O)(=O)c2ccc(C3=CCCCC3)cc2O[C@H]1CN(C)Cc1ccncc1	114	–	·	–	–	–	51	66
C[C@@H]1CN([C@@H](C)CO)C(=O)c2cc(/C=C/c3ccccc3)cnc2O[C@@H]1CN(C)Cc1ccc2c(c1)OCO2	104	–	–	–	103	–	–	104
Cc1nnc(N2C(=O)C(=O)C(C(=O)c3ccco3)C2c2cccc(Oc3ccccc3)c2)s1 (stereo not given)	·	·	–	·	·	·	·	·
C[C@@H]1CN([C@@H](C)CO)C(=O)c2cc(NS(=O)(=O)c3ccccc3)ccc2O[C@@H]1CN(C)Cc1ccc2c(c1)OCO2	102	–	–	–	–	–	–	–
O=C(NCc1ccco1)c1ccc2c(c1)C(=O)N(CC1CCCO1)C2=O (stereo not given)	·	·	–	·	·	·	·	·

High-throughput results as filed in PubChem.
